# Only some compounds are listed: those with a hit (about 9.6% of all), similar ones and a draw of the others.
# BaF3 parental = counter-screen for JAK2V617F inhibitors: parental Ba/F3 viability inhibitors | actives 1.1% (n = 220,000) | inhibition, % at 5.6 µM | CellTiter-Glo ATP luminescence;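 active means inhibition above a per-campaign cutoff, the mean inhibition of all tested compounds plus 3 SD, cut at about 27% in these data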;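 further: 0% = DMSO wells and 100% = JAK Inhibitor I control wells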
# bCat nuc transl = modulators of beta-catenin nuclear translocation. AID 1665. HeLa beta-catenin nuclear translocation, immunofluorescence imaging. nuclear translocation activity, % at 5 µM. actives 0.3% (n = 190,000);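 active means nuclear translocation activity above 50% at 5 µM, with a well cell count of 50 or more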;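 further: per-cell ratio of nuclear to cytoplasmic median beta-catenin stain intensity; plate controls were DMSO negative control for no effect and GSK-3 inhibitor IX positive control for full effect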
#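 System: Human HeLa cells, endogenous beta-catenin | Compound dosing: 5 µM primary, 0.02–20 µM confirmation | Timing: 24 h compound exposure at 37°C, 5% CO2 | Measured by: Fluorescence imaging of beta-catenin antibody stain plus DAPI | Read-out basis: % activation of per-cell nuclear versus cytoplasmic median beta-catenin signal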
# Ba/F3 V617F tox = lowers viability of Ba/F3 cells expressing EpoR and JAK2V617F; ATP luminescence; inhibition, % at 5.6 µM; actives 1.1% (n = 220,000); AID 1446;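 active means inhibition above the campaign mean plus 3 SD over all tested compounds, cut at about 24% in these data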;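 further: cytokine-independent growth of Ba/F3 cells driven by EpoR plus mutant JAK2; 0% = DMSO-treated cells and 100% = JAK inhibitor I control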
# Lmaj promast = Leishmania major promastigote growth inhibition | Leishmania major promastigotes, resazurin fluorescence viability | inhibition, % at 10 µM | actives 9% (n = 200,000); in the data active means inhibition above about 50%;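 further: promastigotes grown with compound for 44 hours at 28 °C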
# APP 5UTR inh = APP translation inhibition. SH-SY5Y APP 5'UTR-luciferase reporter, luminescence. actives 0.82% (n = 190,000). inhibition, % at 2 µM;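 active means inhibition above a set limit, derived from the sample mean plus 3 SD, cut at about 45% in these data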
# MT stabilize HCS = stabilizes microtubules in HeLa cells; HeLa tubulin immunostaining HCS, 24 h; share of cells brighter than vehicle mean+2SD; % tubulin-high responders, % at 10 µM; actives 0.83% (n = 200,000); AID 2205;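 active means plate Z-score above 3 for both tubulin-high and condensed-nucleus cell shares, with cell loss under 80%, at 10 µM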;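 further: anti alpha tubulin signal scored within the nucleus-defined area of each cell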
# * = called active by the depositor; . = no result shown.
SMILES,BaF3 parental,bCat nuc transl,Ba/F3 V617F tox,Lmaj promast,APP 5UTR inh,MT stabilize HCS
O=C(O)/C=C/c1ccc([N+](=O)[O-])o1,4,0,0,-5,18,4
CCC(C)NC(=O)Cn1c(COc2ccc(Cl)cc2Cl)nc2ccccc21 (centres undefined),3,0,-4,22,-88,5
CC1CCC(C(C)C)C(OC(=O)Cn2c(-c3ccccc3)[n+](C)c3ccccc32)C1 (centres undefined),93*,-7,101*,100*,-19,4
Cc1cc(NC(=O)c2cc(-c3ccco3)on2)nn1Cc1ccc(Cl)cc1,5,.,-3,-7,15,18*
Cc1cccc(NC(=S)NC(NC(=O)c2ccco2)C(Cl)(Cl)Cl)c1 (centres undefined),1,-7,2,32,58*,4
COC(=O)c1ccc(CSc2nc3ccc(C)cc3[nH]2)o1,4,-2,0,87*,.,2
COc1ccc(Br)cc1CSC(=N)N,-3,-1,4,15,-2,1
CC(NC(=O)/C(=C/c1ccc(OC(F)F)cc1)c1ccccc1)c1ccccc1 (centres undefined),10,2,3,78*,1,5
Cc1ccccc1OCCCCCNCCO,6,0,-1,62*,6,6
C/C(N)=C(/C#N)C(=O)CSc1nnc(Nc2ccccc2C)s1,3,0,-3,0,4,3
O=C(Nc1ccc(F)cc1)c1ccccc1S(=O)(=O)c1ccccc1[N+](=O)[O-],9,1,1,58*,5,1
Cc1cccn2cc(-c3cc4ccccc4oc3=O)nc12,90*,-2,-2,2,-84,4
COc1cc(NS(=O)(=O)c2ccc(NC(=S)NC(=O)CC(C)C)cc2)nc(OC)n1,-1,0,-2,-18,54*,3
CCc1nnc(NC(=O)c2ccc(Cl)c(S(=O)(=O)N3CCc4ccccc4C3)c2)s1,3,-2,-4,52*,19,3
O=C1CCCC2=C1C(c1ccccn1)Nc1ccc(C(=O)c3ccccc3)cc1N2 (centres undefined),6,-2,4,67*,-4,4
COc1cc([N+](=O)[O-])cc2sc(NC(=O)c3c(F)cccc3F)nc12,5,-3,0,-1,-14,2
COc1ccc(OC)c(C2SCCN2S(=O)(=O)c2cccc(C(F)(F)F)c2)c1 (centres undefined),6,-4,4,4,-2,1
COc1cccc(NC(=S)N2CCCC2)c1,-4,-5,-5,76*,-6,4
CCOC(=O)/C(C#N)=C/c1ccc(OCC(=O)Nc2ccc(OC)cc2)c(OC)c1,5,1,-2,-3,.,1
O=[N+]([O-])c1ccc(OCC(O)CNC2CCCC2)cc1 (centres undefined),2,0,-1,.,.,.
Cc1cc(C(=O)Nc2nc3c(C)cccc3s2)c(C)o1,-3,-3,-1,14,-17,3
Cc1ncc(CO)c(/C=N/NC(=O)c2ccc(O)cc2)c1O,1,3,0,0,-18,4
O=C(O)c1cccc(NC(=S)NC(NC(=O)c2cccc([N+](=O)[O-])c2)C(Cl)(Cl)Cl)c1 (centres undefined),-1,1,-3,.,.,.
CC(C)Cc1nc(N2CCN(C(=O)c3ccco3)CC2)c(C#N)c2c1CCC2,6,0,1,51*,44,3
Cc1ccc(NC(=S)N(CCN(C)C)Cc2cc3cc(C)cc(C)c3[nH]c2=O)cc1,6,-5,-1,79*,-5,4
SMILES,BaF3 parental,bCat nuc transl,Ba/F3 V617F tox,Lmaj promast,APP 5UTR inh,MT stabilize HCS
Cc1ccccc1N=C1NN=C(c2ccccc2F)CS1,7,1,2,0,-116,4
Cc1ccc(C)c(NC(=O)CN(C)C(=O)c2nn(C)c(=O)c3ccccc23)c1,6,0,1,-2,7,3
O=C(/C=C/c1ccccc1)Nc1cccc(C(=O)O)c1,10,0,-2,-5,64*,2
CCCc1nc2ccccc2c(=O)n1/N=C/c1c(C)[nH]n(-c2ccc(C)cc2)c1=O,10,-3,5,-12,-12,2
CC(=O)Oc1ccc2oc(=O)c3c(c2c1)CCCN3C(=O)CN1CCN(c2ncccn2)CC1,5,0,-2,-6,9,3
CCCCNC(=O)Cn1cnc2sc(C)c(S(=O)(=O)N3CCN(c4ncccn4)CC3)c2c1=O,2,-2,1,9,-3,2
Nc1ccn([C@@H]2O[C@H](CO)[C@@H](O)C2O)c(=O)n1 (some centres undefined),72*,-7,75*,.,.,.
O=C(Oc1c(CN2CCOCC2)cc(Cl)c2cccnc12)c1cccs1,3,0,1,100*,27,5
S=C(NCCC1=CCCCC1)NCc1ccco1,4,0,-1,0,-27,2
O=[N+]([O-])c1ccc(O)c(/C=N/Nc2nc3ccccc3[nH]2)c1,5,1,-1,100*,81*,9
CC(C)NC(=S)N=Nc1c(O)[nH]c2ccc(C(C)C)cc12,3,2,-1,91*,22,6
O=C(c1cc(F)cc2c1OCOC2)N1CCN(c2ccc(F)cc2)CC1,3,2,4,.,.,.
COc1ccc(Cn2c(=S)[nH]c3ccsc3c2=O)cc1,4,-1,2,28,10,1
CS(=O)(=O)N(CC(=O)NCC1CCCO1)c1cccc([N+](=O)[O-])c1 (centres undefined),1,0,-3,5,-28,4
COc1cc(-c2nnc(SCC(=O)NC3CCS(=O)(=O)C3)o2)cc(OC)c1OC (centres undefined),6,-2,-2,-6,9,1
CCN(CC)CCCNC(=O)C1c2ccccc2Oc2ccccc21,3,-5,2,18,-12,4
CCn1c(NCc2ccccc2Cl)nc2ccccc21,3,-2,1,51*,-19,4
C(=C\c1ccccc1)/CN1CCN(C(c2ccccc2)c2ccccc2)CC1,2,.,-1,27,-9,5
COc1ccc(CN2CCN(C)CC2)cc1OCc1ccccc1,2,0,-2,23,3,2
O=C(O)COc1ccc(-c2nccc(-c3ccccn3)n2)cc1,-1,0,-3,3,63*,3
CCOC(=O)C1(Cc2ccc(Cl)cc2)CCN(C(=O)c2cc(C)nc(C)n2)CC1,4,-2,2,7,1,3
Cc1ccc(-c2c(C(=O)NCc3ccccc3)oc(=O)c3ccccc23)cc1,3,-4,-4,3,-8,2
O=C(Cc1ccc(-n2c(=O)c3ccccc3n(Cc3ccccc3Cl)c2=O)cc1)NCC1CCCO1 (centres undefined),9,4,2,100*,4,3
